GPR7 antagonist: human neuropeptides B/W receptor 1 antagonism. 290,000 tested, 1.1% active. P48145. inhibition, % at 4.4 µM. GPR7-expressing cells, fluorescence antagonist assay; in the data active = inhibition above about 16%, passing the limit was not always enough;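 note: cells stimulated with the agonist NPW; 0% = agonist with vehicle and 100% = vehicle without agonist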
Target sequence (P48145 whole entry, looked up): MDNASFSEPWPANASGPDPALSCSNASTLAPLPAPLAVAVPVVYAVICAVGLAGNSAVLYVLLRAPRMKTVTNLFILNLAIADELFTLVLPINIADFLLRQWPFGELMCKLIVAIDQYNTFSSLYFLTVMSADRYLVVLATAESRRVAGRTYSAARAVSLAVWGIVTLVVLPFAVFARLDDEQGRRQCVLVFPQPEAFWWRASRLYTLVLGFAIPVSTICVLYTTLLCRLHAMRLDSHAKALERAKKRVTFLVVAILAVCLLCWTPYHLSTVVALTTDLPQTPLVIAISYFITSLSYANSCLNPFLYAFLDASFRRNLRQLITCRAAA
CHO parental Ca: counter-screen: ATP calcium response change in parental CHO cells | 330,000 tested, 0.63% active | inhibition, % at 5.6 µM | parental CHO-K1, ATP-induced calcium, Fluo-8 fluorescence | AID 463079;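 active = inhibition above that plate's mean sample inhibition plus 3 SD, cut at about 26% in these data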;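 note: 0% = ATP-challenged DMSO wells and 100% = DMSO wells without ATP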
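Test system: untransfected parental CHO cell line; also added: ATP stimulus; dosing: 5.6 µM, single dose; signal: calcium-sensitive Fluo-8 fluorescence; measure: percent inhibition of ATP-evoked calcium rise, normalized to controls; benchmarks: low control ATP plus DMSO, high control DMSO only; replication: one well per compound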
OX1R antag-1: blocks the human orexin 1 receptor. O43613. AID 434989. 330,000 tested, 0.43% active. CHO/OX1R cells, Fluo-8 calcium fluorescence, orexin A. inhibition, % at 5 µM;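 active = inhibition above its plate's threshold, mean inhibition of all tested compounds on the plate plus 3 SD, cut at about 37% in these data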;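 note: 0% = orexin A challenge wells and 100% = SB-334867-A antagonist wells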
GalR3 antag: human GalR3 antagonism; O60755; HEK293 GalR3-CNG cAMP membrane potential fluorescence; galR3 body fused to GalR1 C-terminus; inhibition, % at 3 µM; 360,000 tested, 0.44% active;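 active = inhibition above the screen-wide average plus 3 SD, cut at about 13% in these data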;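 note: forskolin and galanin both at EC90 stimulate the cells; cAMP rise reported by CNG channel membrane potential dye signal; 0% = forskolin plus galanin with DMSO and 100% = forskolin alone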
Target sequence (O60755 1-299 limits assumed): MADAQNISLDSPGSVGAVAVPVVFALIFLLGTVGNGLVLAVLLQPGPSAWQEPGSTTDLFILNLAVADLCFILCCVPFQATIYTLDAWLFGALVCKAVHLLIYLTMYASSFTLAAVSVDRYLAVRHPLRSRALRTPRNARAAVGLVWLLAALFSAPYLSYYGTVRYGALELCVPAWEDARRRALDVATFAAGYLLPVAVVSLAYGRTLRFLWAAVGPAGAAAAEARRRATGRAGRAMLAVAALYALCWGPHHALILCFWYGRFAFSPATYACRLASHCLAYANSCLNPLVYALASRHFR
OX1R antag-2: blocks the human orexin 1 receptor; O43613; 330,000 tested, 1.8% active; OX1R-expressing cells, FRET antagonist read-out; inhibition, % at 6.6 µM; AID 485270; in the data active = inhibition mostly above about 38%, no sharp cut-off; inactive = mostly below about 40%;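 note: 0% = agonist challenge alone and 100% = reference antagonist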
OX1R HTRF confirm: confirmation of human orexin 1 receptor antagonists, HTRF format | shares compounds with OX1R antag-2 | OX1R-expressing cells, HTRF antagonist assay | inhibition, % at 6.6 µM | 1,800 tested, 49% active | AID 492964; in the data active = inhibition above about 55%;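 note: CHO cells expressing OX1R stimulated with orexin A at about EC80; 0% = agonist challenge alone and 100% = reference antagonist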
CHO-K1 HTRF: signal in parental CHO-K1 cells, OX1R antagonist counter-screen | shares compounds with OX1R antag-2 | inhibition, % at 6.6 µM | HTRF counterscreen | 1,800 tested, 48% active; in the data active = inhibition above about 17%;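 note: 0% = agonist challenge with vehicle and 100% = vehicle alone without agonist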
* marks the source's active call; other numbers are inactive results; / = no result given. Shown are actives, neighbours in structure and some others; about 3.1% of the full set was active somewhere.

SMILES | GPR7 antagonist | CHO parental Ca | OX1R antag-1 | GalR3 antag | OX1R antag-2 | OX1R HTRF confirm | CHO-K1 HTRF
COc1ccc(-n2nc(C(=O)N3CCCCC3)c(C)c(C#N)c2=O)cc1 | -2 | -9 | -12 | -5 | 113* | 77* | 50*
CC(C)(C)c1ccc(S(=O)(=O)N2CCN(C(=O)C(=O)c3cccc(C(F)(F)F)c3)CC2)cc1 | / | / | / | -5 | / | / | /
Nc1ccc2c3c(cccc13)C(=O)N(c1ccccc1)C2=O | 19 | / | / | -5 | / | / | /
CCCCNC(=O)c1cc2c(=O)n3cccc(C)c3nc2n(CCN2CCOCC2)c1=N | 9 | -38 | -24 | -2 | 112* | 50 | 55*
CC1CCCCN1C(=O)Cn1cnc2cc([N+](=O)[O-])ccc2c1=O (stereo unspecified) | -8 | -13 | -10 | 7 | 123* | 81* | 86*
O=C1c2ccccc2C(=O)c2[nH]cnc21 | -13 | / | / | -11 | / | / | /
CC(CC(=O)Nc1ccc(C(N)=O)cc1)c1ccccc1 (stereo unspecified) | -3 | -6 | -7 | -3 | 7 | / | /
CCOc1ccc(Nc2oc(-c3ccco3)nc2C#N)cc1 | -5 | -5 | -9 | -5 | 22 | / | /
O=C(CSc1nnc2ccccn12)NNC(=O)c1ccccc1 | 4 | -12 | -10 | -5 | 10 | / | /
COc1cccc(C(=O)N(Cc2cc3cc(C)ccc3[nH]c2=O)C(C)C)c1 | -4 | -35 | 4 | 2 | 77* | 68* | 3
CCN(CC(=O)N1CCN(Cc2ccccc2)CC1)S(=O)(=O)c1ccc(C)cc1 | -9 | -3 | -4 | -3 | 26 | / | /
CCNC(=O)N(C)c1c(CC)nc2ccc(C(=O)N3CCN(C(C)=O)CC3)cn12 | / | / | / | -7 | / | / | /
Cc1cc(O)ccc1NC(=O)CCN1C(=O)c2ccc([N+](=O)[O-])cc2C1=O | -3 | 6 | 6 | -2 | 151* | 69* | 74*
CC(C(=O)Nc1ccc2c(c1)OCO2)c1ccc([N+](=O)[O-])cc1 (stereo unspecified) | 5 | 6 | -14 | -4 | 9 | / | /
COCCN1Cc2cccc(C(=O)Nc3cccc(-c4nc5ccccc5[nH]4)c3)c2C1=O | 11 | -14 | -3 | 0 | 86* | 60* | 3
CC(=O)c1cccc(NC(=O)CCS(=O)(=O)c2cccc3nsnc23)c1 | 5 | -25 | -30 | -4 | 89* | 33 | 25*
O=c1[nH]c(=O)c2nc(-c3ccc(Cl)cc3)cnc2[nH]1 | -12 | -6 | -5 | -5 | 77* | 52 | 68*
CCOC(=O)Cn1nnc(-c2ccccc2)n1 | -8 | -3 | 4 | 0 | 6 | / | /
CC1(C)N([O-])C2=C(c3ccccc3C2=O)[N+](=O)C1(C)C | -12 | 1 | 1 | -4 | 169* | 56* | 66*
CCOC(=O)c1ccc(Nc2cc(C)nc(-c3ccccc3)n2)cc1 | 6 | 8 | 26 | -9 | 83* | 29 | 15
CCn1c(C)nc2cc(-c3nc4n(n3)Cc3ccccc3-4)ccc21 | 3 | 8 | -12 | / | 88* | 81* | 9
CCOC(=O)N1CCC(NC(=S)Nc2ccc3nc(N4CCN(C)CC4)cc(C)c3c2)CC1 | -3 | -7 | -23 | -3 | 105* | 20 | -1
O=C(NC1CCCCC1)C(c1ccc2ncccc2c1)N(Cc1cccs1)C(=O)c1cccs1 (stereo unspecified) | -5 | -1 | -28 | -9 | 26 | / | /
Cc1ccc(C)c(N2CCN(S(=O)(=O)c3ccc4c(c3)CC(C)N4C(=O)C3CC3)CC2)c1 (stereo unspecified) | -1 | -15 | -1 | 0 | 2 | / | /
N#C/C(=C/c1ccc(Br)o1)C(N)=O | -5 | -12 | -11 | -3 | 79* | 44 | 12
SMILES | GPR7 antagonist | CHO parental Ca | OX1R antag-1 | GalR3 antag | OX1R antag-2 | OX1R HTRF confirm | CHO-K1 HTRF
CCOC(=O)c1ccc(-c2c(C(=O)OCC)oc3cc(O)c(CC)cc3c2=O)o1 | -16 | -9 | 11 | 5 | 83* | 27 | 9
O=S(=O)(NC1CC1)c1ccc(Br)cc1N1CCC[C@H]1CO | / | / | / | 1 | / | / | /
N=c1c(C(=O)NCc2ccccc2)cc2c(=O)n3ccccc3nc2n1Cc1ccco1 | 1 | -25 | -16 | -4 | 78* | 32 | 11
CCOC(=O)CCNC(=O)Nc1cc2nc(C)n(Cc3cccc(Cl)c3)c2nc1C | -9 | 0 | -14 | -8 | 3 | / | /
Cc1ccc2nc(SCC(=O)c3ccc(O)cc3O)[nH]c2c1 | 8 | 3 | 3 | 9 | 81* | 79* | -5
O=C(NCCN1CCOCC1)c1ccc(Cl)c(S(=O)(=O)NCc2ccccc2)c1 | / | -12 | 5 | 3 | 5 | / | /
O=C(O)CCC(=O)Nc1nc2nc(-c3ccccc3)cc(-c3ccccc3)n2n1 | 9 | -15 | -11 | -5 | 109* | 25 | 15
CN1CCN(C(=S)c2cn(Cc3ccc(Br)cc3)c3ccccc23)CC1 | 23 | -20 | -20 | -6 | 28 | / | /
COc1ccc2c(C#CCCO)c(-c3ccc(S(C)(=O)=O)cc3)sc2c1 | / | 7 | 6 | -3 | 4 | / | /
CCOC(=O)CN1C=C(c2ccc3ccccc3n2)C(C[N+](=O)[O-])c2ccccc21 (stereo unspecified) | -9 | -21 | -20 | / | 117* | 55* | 67*
N#Cc1cc2c(=O)n3ccccc3nc2n(Cc2ccco2)c1=NC(=O)c1ccco1 | -11 | -11 | -16 | 0 | 77* | 47 | 42*
CCN(CC)c1ccc(C=C2C(=O)OC(c3ccccc3)OC2=O)cc1 (stereo unspecified) | -18 | 4 | -9 | -4 | 7 | / | /
CCOC(=O)c1c(C)oc2c1C(=O)c1ccccc1C2=O | -12 | -7 | -20 | -3 | 85* | 82* | 47*
COc1ccccc1N1CCN(C(=O)/C=C/c2ccc(C)cc2)CC1 | 1 | -14 | -9 | -7 | 15 | / | /
O=C(c1ccc([N+](=O)[O-])cc1[N+](=O)[O-])N1CCCC1 | -4 | 1 | -15 | 1 | 112* | 41 | 46*
COc1ccc(N(CC(=O)NCCSCc2ccco2)S(=O)(=O)c2ccccc2)cc1Cl | -3 | -19 | -8 | -3 | 40 | / | /
Cc1ccc2nc3c(cc(C(=O)NCC4CCCO4)c(=N)n3CC3CCCO3)c(=O)n2c1 (stereo unspecified) | -11 | -10 | -14 | / | 140* | 49 | 72*
COC(=O)CN1C(=O)N/C(=C/c2ccccc2OC)C1=O | -6 | -5 | -17 | -3 | 119* | 19 | 6
CC1CCN(CCCCOc2ccc([N+](=O)[O-])cc2)CC1 | -8 | -6 | 0 | -6 | 31 | / | /
CCOc1ccccc1NC(=O)c1cc(=O)c2ccccc2o1 | -7 | -8 | -5 | -9 | 7 | / | /
COc1ccccc1-c1ccc(OCCCN2CCC(C(O)(c3ccccc3)c3ccccc3)CC2)cc1 | / | / | / | 4 | / | / | /
COCCn1cc(C(=S)N2CCCCC2)c2ccccc21 | -7 | -22 | -31 | 2 | 8 | / | /
